In brackets after ≈: the same amount, converted by molar mass.
How the values were obtained:
Rattus norvegicus [1] = assay: Inhibition of histamine-stimulated gastric acid secretion in lumen-perfused stomach of anesthetized rats after 1 mg/kg iv administration; type: functional
Summary of the method: (§1)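 Male Sprague-Dawley rats, about 250 g, fasted 24 h and anesthetized with urethane 1.25 g/kg ip. Stomach lumen perfused with saline, perfusate titrated with 25 mM NaOH. Acid secretion was driven by iv histamine infusion at 3 mg/kg/h. At plateau, compound 1 mg/kg iv. Read-out is maximal inhibition of acid output, n = 2.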

Helicobacter pylori [2] = assay: Minimum inhibitory concentration required to inhibit macroscopic colonial growth of Helicobacter pylori; ranges from (0.025-0.1); type: functional
Summary of the method: (§2)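 Agar dilution against 10 H. pylori strains (8001, 8003, 8004, 8007, 8008, 8009, 8011, 9005, FP1530, FP1532). Strains precultured 3 days at 37 °C on Brucella agar with 3% horse serum and 2% starch, then adjusted to McFarland No. 1. A 10²-fold dilution was spotted onto Brucella agar with 7% lysed horse blood and 2-fold drug dilutions. Plates incubated 3 days at 37 °C under 10% CO2. MIC is the lowest concentration preventing visible colonies; mean and range span the 10 strains.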

Cavia porcellus [3] = species on record: Cavia porcellus; assay: Inhibition of histamine-stimulated chronotropic response in isolated guinea pig right atrium at 1*10e-6 g/mL; type: functional, Cardiac atrium
Summary of the method: (§3)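 Guinea pig atrial strip in Thyrode solution at 30 °C, gassed with 95% O2-5% CO2, initial tension 0.3-0.6 g. Beating rate recorded. Histamine hydrochloride 1 × 10⁻⁶ g/mL was given first. After washout, test compound at 1 × 10⁻⁶ g/mL was added 30 min later. Percent inhibition compares histamine-induced rate increases before and 30 min after compound.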

Helicobacter pylori [4] = assay: Minimum inhibitory concentration required to inhibit macroscopic colonial growth of Helicobacter pylori; ranges from (0.2-1.56); type: functional; summary of the method: as §2
Helicobacter pylori [5] = assay: Minimum inhibitory concentration required to inhibit macroscopic colonial growth of Helicobacter pylori; ranges from (3.13-6.25); type: functional; summary of the method: as §2
Helicobacter pylori [6] = assay: microbe, parasite or virus in culture
Helicobacter pylori [7] = assay: Minimum inhibitory concentration required to inhibit macroscopic colonial growth of Helicobacter pylori; ranges from (6.25-25); type: functional; summary of the method: as §2
Cavia porcellus [8] = species on record: Cavia porcellus; assay: Inhibition of histamine-stimulated chronotropic response in isolated guinea pig right atrium at 1*10e-4 g/mL; type: functional, Cardiac atrium
Helicobacter pylori [9] = assay: Minimum inhibitory concentration required to inhibit macroscopic colonial growth of Helicobacter pylori;ranges from (0.003-0.025); type: functional; summary of the method: as §2
Helicobacter pylori [10] = assay: Minimum inhibitory concentration required to inhibit macroscopic colonial growth of Helicobacter pylori; ranges from (0.0125-0.1); type: functional; summary of the method: as §2
Helicobacter pylori [11] = assay: Minimum inhibitory concentration required to inhibit macroscopic colonial growth of Helicobacter pylori; ranges from (0.2-3.13); type: functional; summary of the method: as §2
Helicobacter pylori [12] = assay: Minimum inhibitory concentration required to inhibit macroscopic colonial growth of Helicobacter pylori; ranges from (0.78-6.25); type: functional; summary of the method: as §2
Helicobacter pylori [13] = assay: Minimum inhibitory concentration required to inhibit macroscopic colonial growth of Helicobacter pylori; ranges from (0.05-0.2); type: functional; summary of the method: as §2
Helicobacter pylori [14] = assay: Minimum inhibitory concentration required to inhibit macroscopic colonial growth of Helicobacter pylori;ranges from (0.10-0.78); type: functional; summary of the method: as §2
Helicobacter pylori [15] = assay: Minimum inhibitory concentration required to inhibit macroscopic colonial growth of Helicobacter pylori; ranges from (1.56-12.5); type: functional; summary of the method: as §2
Helicobacter pylori [16] = assay: Minimum inhibitory concentration required to inhibit macroscopic colonial growth of Helicobacter pylori; ranges from (3.13-12.5); type: functional; summary of the method: as §2
Cavia porcellus [17] = species on record: Cavia porcellus; assay: Inhibition of histamine-stimulated chronotropic response in isolated guinea pig right atrium; type: functional, Cardiac atrium; summary of the method: as §3
Rattus norvegicus [18] = assay: Inhibition of histamine-stimulated gastric acid secretion in lumen-perfused stomach of anesthetized rats; type: functional; summary of the method: as §1
Helicobacter pylori [19] = assay: Minimum inhibitory concentration required to inhibit macroscopic colonial growth of Helicobacter pylori; type: functional; summary of the method: as §2
Helicobacter pylori [20] = assay: Minimum inhibitory concentration required to inhibit macroscopic colonial growth of Helicobacter pylori; ranges from ([…]-6.25); type: functional; summary of the method: as §2
Helicobacter pylori [21] = assay: Minimum inhibitory concentration required to inhibit macroscopic colonial growth of Helicobacter pylori; ranges from (3.13-[…]); type: functional; summary of the method: as §2
Helicobacter pylori [22] = assay: Minimum inhibitory concentration required to inhibit macroscopic colonial growth of Helicobacter pylori; ranges from (0.1-0.78); type: functional; summary of the method: as §2
Helicobacter pylori [23] = assay: Minimum inhibitory concentration required to inhibit macroscopic colonial growth of Helicobacter pylori; ranges from(1.56-25); type: functional; summary of the method: as §2
Helicobacter pylori [24] = assay: Minimum inhibitory concentration required to inhibit macroscopic colonial growth of Helicobacter pylori ranges from (6.25-12.5); type: functional; summary of the method: as §2
Helicobacter pylori [25] = assay: Minimum inhibitory concentration required to inhibit macroscopic colonial growth of Helicobacter pylori; ranges from (0.2-0.78); type: functional; summary of the method: as §2
Helicobacter pylori [26] = assay: Minimum inhibitory concentration required to inhibit macroscopic colonial growth of Helicobacter pylori; ranges from (0.00625-0.1); type: functional; summary of the method: as §2
Helicobacter pylori [27] = assay: Minimum inhibitory concentration required to inhibit macroscopic colonial growth of Helicobacter pylori; ranges from (0.39-6.25); type: functional; summary of the method: as §2
Helicobacter pylori [28] = assay: Minimum inhibitory concentration required to inhibit macroscopic colonial growth of Helicobacter pylori; ranges from (0.025-0.39); type: functional; summary of the method: as §2
Helicobacter pylori [29] = assay: Minimum inhibitory concentration required to inhibit macroscopic colonial growth of Helicobacter pylori; ranges from (0.78-1.56); type: functional; summary of the method: as §2

COc1ccccc1CC/N=C(\N)Nc1nc(-c2cccc(CNC(C)=O)n2)cs1
inhibition in vivo at 1 mg/kg (Rattus norvegicus [1]): 65% | MIC (Helicobacter pylori [2]): 0.037 µg/mL (≈ 0.0872 µM) | Inhibition (Cavia porcellus [3]): 78%

CCCC/N=C(\N)Nc1nc(-c2cccc(CNC(C)=O)n2)cs1
MIC (Helicobacter pylori [4]): 0.59 µg/mL (≈ 1.7 µM) | inhibition in vivo at 1 mg/kg (Rattus norvegicus [1]): 76% | Inhibition (Cavia porcellus [3]): 100%

CCCC/N=C(\N)Nc1nc(-c2ccnc(CNC(C)=O)n2)cs1
MIC (Helicobacter pylori [5]): 4.1 µg/mL (≈ 11.8 µM) | Inhibition (Cavia porcellus [3]): <10%

CN/C(=N\CCSCc1nc[nH]c1C)NC#N [CIMETIDINE]
MIC (Helicobacter pylori [6]): 1130 µg/mL (≈ 4480 µM) | inhibition in vivo at 1 mg/kg (Rattus norvegicus [1]): 53% | Inhibition (Cavia porcellus [3]): 43%

CC(=O)NCC/N=C(\N)Nc1nc(-c2cccc(CNC(C)=O)n2)cs1
MIC (Helicobacter pylori [7]): 11.5 µg/mL (≈ 30.6 µM)

COc1ccccc1CC/N=C(\N)Nc1nc(-c2ccc(CNC(C)=O)s2)cs1
Inhibition (Cavia porcellus [8]): <10% | MIC (Helicobacter pylori [9]): 0.0065 µg/mL (≈ 0.0151 µM)

COc1ccccc1CC/N=C(\N)Nc1nc(-c2csc(CNC(C)=O)n2)cs1
MIC (Helicobacter pylori [10]): 0.043 µg/mL (≈ 0.0999 µM) | inhibition in vivo at 1 mg/kg (Rattus norvegicus [1]): 23% | Inhibition (Cavia porcellus [3]): 30%

COc1ccccc1CC/N=C(\N)Nc1nc(-c2ncc(CNC(C)=O)o2)cs1
MIC (Helicobacter pylori [11]): 1.1 µg/mL (≈ 2.65 µM) | inhibition in vivo at 1 mg/kg (Rattus norvegicus [1]): 50% | Inhibition (Cavia porcellus [3]): 37%

CCC/N=C(\N)Nc1nc(-c2cccc(CNC(C)=O)n2)cs1
MIC (Helicobacter pylori [12]): 2.9 µg/mL (≈ 8.72 µM)

CCCC/N=C(\N)Nc1nc(-c2csc(CNC(C)=O)n2)cs1
MIC (Helicobacter pylori [4]): 0.52 µg/mL (≈ 1.48 µM) | inhibition in vivo at 1 mg/kg (Rattus norvegicus [1]): 50% | Inhibition (Cavia porcellus [3]): 85%

CC(=O)NCc1cccc(-c2csc(NC(=N)NCCc3ccccc3)n2)n1
MIC (Helicobacter pylori [13]): 0.1 µg/mL (≈ 0.253 µM) | Inhibition (Rattus norvegicus [1]): 50% | Inhibition (Cavia porcellus [3]): 71%

COc1ccccc1CC/N=C(\N)Nc1nc(-c2cccc(CNC(C)=O)c2)co1
MIC (Helicobacter pylori [14]): 0.3 µg/mL (≈ 0.736 µM) | inhibition in vivo at 1 mg/kg (Rattus norvegicus [1]): 40% | Inhibition (Cavia porcellus [3]): 65%

CCCC/N=C(\N)Nc1nc(-c2ccc(CNC(C)=O)o2)co1
MIC (Helicobacter pylori [7]): 19.3 µg/mL (≈ 60.4 µM) | inhibition in vivo at 1 mg/kg (Rattus norvegicus [1]): 51% | Inhibition (Cavia porcellus [3]): 82%

CC/N=C(\N)Nc1nc(-c2cccc(CNC(C)=O)n2)cs1
MIC (Helicobacter pylori [15]): 4.7 µg/mL (≈ 14.8 µM)

COCC/N=C(\N)Nc1nc(-c2cccc(CNC(C)=O)n2)cs1
MIC (Helicobacter pylori [16]): 6.7 µg/mL (≈ 19.2 µM)

CNC(=C[N+](=O)[O-])NCCSCc1ccc(CN(C)C)o1 [RANITIDINE]
Inhibition (Cavia porcellus [17]): 44% | Inhibition (Rattus norvegicus [18]): 72% | MIC (Helicobacter pylori [19]): > 1600 µg/mL

CCCC/N=C(\N)Nc1nc(-c2cccc(CNC(C)=O)n2)co1
inhibition in vivo at 1 mg/kg (Rattus norvegicus [1]): 92% | Inhibition (Cavia porcellus [3]): 81% | MIC (Helicobacter pylori [20]): 3.9 µg/mL (≈ 11.8 µM)

C/N=C(\N)Nc1nc(-c2cccc(CNC(C)=O)n2)cs1
MIC (Helicobacter pylori [21]): 5.1 µg/mL (≈ 16.8 µM)

CCCC/N=C(\N)Nc1nc(-c2ccc(CNC(C)=O)s2)cs1
Inhibition (Cavia porcellus [8]): <10% | MIC (Helicobacter pylori [22]): 0.32 µg/mL (≈ 0.91 µM)

CC(=O)NCc1cccc(-c2csc(N/C(N)=N/CCC(C)C)n2)n1
MIC (Helicobacter pylori [13]): 0.1 µg/mL (≈ 0.277 µM) | inhibition in vivo at 1 mg/kg (Rattus norvegicus [1]): 86% | Inhibition (Cavia porcellus [3]): 80%

CC(=O)NCc1cccc(-c2csc(N/C(N)=N/CCN(C)C)n2)n1
MIC (Helicobacter pylori [19]): > 100 µg/mL

Cc1ncc([N+](=O)[O-])n1CCO [METRONIDAZOLE]
MIC (Helicobacter pylori [23]): 5.4 µg/mL (≈ 31.6 µM)

COc1ccccc1CC/N=C(\N)Nc1nc(-c2cc(CNC(C)=O)on2)cs1
MIC (Helicobacter pylori [5]): 4.4 µg/mL (≈ 10.6 µM) | Inhibition (Cavia porcellus [3]): <10%

BISMUTH SUBCITRATE
MIC (Helicobacter pylori [19]): 18 µg/mL

COc1ccccc1CC/N=C(\N)Nc1nc(-c2c[nH]c(CNC(C)=O)n2)cs1
MIC (Helicobacter pylori [24]): 10.2 µg/mL (≈ 24.7 µM)

COc1ccc(CC/N=C(\N)Nc2nc(-c3cccc(CNC(C)=O)n3)cs2)cc1
MIC (Helicobacter pylori [25]): 0.42 µg/mL (≈ 0.989 µM) | inhibition in vivo at 1 mg/kg (Rattus norvegicus [1]): 18% | Inhibition (Cavia porcellus [3]): 24%

CC[C@H]1OC(=O)[C@H](C)[C@@H](O[C@H]2C[C@@](C)(OC)[C@@H](O)[C@H](C)O2)[C@H](C)[C@@H](O[C@@H]2O[C@H](C)C[C@H](N(C)C)[C@H]2O)[C@](C)(OC)C[C@@H](C)C(=O)[C@H](C)[C@@H](O)[C@]1(C)O [CLARITHROMYCIN]
MIC (Helicobacter pylori [19]): 0.057 µg/mL (≈ 0.0762 µM)

CC1(C)S[C@@H]2[C@H](NC(=O)[C@H](N)c3ccc(O)cc3)C(=O)N2[C@H]1C(=O)O [AMOXICILLIN]
MIC (Helicobacter pylori [26]): 0.021 µg/mL (≈ 0.0575 µM)

CC(=O)NCc1cccc(-c2csc(NC(=N)NCC(F)(F)F)n2)n1
MIC (Helicobacter pylori [7]): 13.4 µg/mL (≈ 36 µM)

CCCC/N=C(\N)Nc1nc(-c2cccc(CNC(C)=O)c2)co1
MIC (Helicobacter pylori [27]): 1.92 µg/mL (≈ 5.83 µM) | inhibition in vivo at 1 mg/kg (Rattus norvegicus [1]): 60% | Inhibition (Cavia porcellus [3]): 93%

COc1cccc(CC/N=C(\N)Nc2nc(-c3cccc(CNC(C)=O)n3)cs2)c1
MIC (Helicobacter pylori [28]): 0.14 µg/mL (≈ 0.33 µM) | inhibition in vivo at 1 mg/kg (Rattus norvegicus [1]): 68% | Inhibition (Cavia porcellus [3]): 83%

CSCC/N=C(\N)Nc1nc(-c2cccc(CNC(C)=O)n2)cs1
MIC (Helicobacter pylori [29]): 1.1 µg/mL (≈ 3.02 µM)

CCCC/N=C(\N)Nc1nc(-c2nc(CNC(C)=O)no2)cs1
MIC (Helicobacter pylori [16]): 10.9 µg/mL (≈ 32.3 µM) | Inhibition (Cavia porcellus [3]): <10%

Source: ChEMBL document CHEMBL1135391, “Anti-Helicobacter pylori agents. 5. 2-(Substituted guanidino)-4-arylthiazoles and aryloxazole analogues” (2002)
